# ZTA counter: ZTA (EBV) inhibition in EBNA-1 counter-screen. P03206. ZTA-DNA binding, fluorescence polarization. inhibition, % at 11 µM. 320,000 tested, 0.15% active; in the data active = inhibition above about 33%
# Target sequence (P03206 whole entry, looked up): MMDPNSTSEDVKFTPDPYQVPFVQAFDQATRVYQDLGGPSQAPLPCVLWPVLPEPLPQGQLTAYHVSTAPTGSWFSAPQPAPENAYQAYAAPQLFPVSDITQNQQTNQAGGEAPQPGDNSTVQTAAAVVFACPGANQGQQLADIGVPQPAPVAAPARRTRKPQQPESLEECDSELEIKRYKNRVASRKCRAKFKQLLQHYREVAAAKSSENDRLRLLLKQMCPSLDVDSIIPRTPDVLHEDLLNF
# EBNA-1 inh: blocks EBNA-1 binding to DNA; inhibition, % at 14.8 µM; 300,000 tested, 0.34% active; EBNA-1 DNA binding, fluorescence polarization; in the data active = inhibition above about 28%
# UBC13 inh: inhibitors of human UBC13 polyubiquitin chain formation; P61088; TR-FRET; inhibition, % at 20 µM; 330,000 tested, 0.47% active; in the data active = inhibition above about 45%, passing the limit was not always enough
# Target sequence (P61088 whole entry, looked up): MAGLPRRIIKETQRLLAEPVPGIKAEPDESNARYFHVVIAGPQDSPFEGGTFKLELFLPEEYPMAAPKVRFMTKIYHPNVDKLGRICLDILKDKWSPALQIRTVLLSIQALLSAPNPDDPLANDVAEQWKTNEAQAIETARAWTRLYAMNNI
# M18AAP inhibitor: PfM18AAP enzyme inhibition | recombinant PfM18AAP, H-Glu-NHMec fluorogenic cleavage | inhibition, % at 7.35 µM | 290,000 tested, 1.2% active | AID 1822;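 active = inhibition above the campaign mean inhibition over all tested compounds plus 3 SD, cut at about 28% in these data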
# Apaf-1 inh: inhibitors of human Apaf-1 apoptosome. 330,000 tested, 0.71% active. reconstituted apoptosome caspase-3 activity, DEVD-Rh110 fluorescence. O14727. inhibition, % at 20 µM; active = inhibition of at least 40% at 20 µM
#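 Material: cell-free apoptosome with Apaf-1, procaspase-3 and caspase-9; Buffer or medium: Hepes pH 7.5 with detergent and BSA; Reagent: cytochrome c trigger plus (Z-DEVD)2-Rh110 caspase-3 substrate; Times: compound with Apaf-1, dATP, procaspase-3 30 min, then 50 min reaction, room temperature; Technique: Rh110 fluorescence intensity.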
# PfGluPho inh: PfG6PD (Plasmodium falciparum) enzyme inhibition; PfGluPho enzyme, NADPH resazurin-diaphorase fluorescence; inhibition, % at 20 µM; 350,000 tested, 0.78% active;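 active = inhibition reaching at least a set limit at 20 µM in the primary screen, cut at about 59% in these data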
# Apaf-1 inh conf2: confirmation of Apaf-1 inhibitors | shares compounds with Apaf-1 inh | AID 504614 | reconstituted apoptosome, caspase-3 DEVD-Rh110 fluorescence | inhibition, % at 20 µM | 1,800 tested, 25% active;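 active = mean inhibition of at least 40% at 20 µM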
# Rh110 quench: interferes with Rh110 fluorescence, flagging false Apaf-1 inhibitors. shares compounds with Apaf-1 inh. Rh110 fluorescence interference, quenched caspase reaction. activation (fluorescence interference), % at 20 µM. 1,800 tested, under 10 active. AID 504615;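 active = signal rise of 40% or more at 20 µM, treated as a fluorescence artifact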
# Fluor interf inh: shows fluorescence interference in the Apaf-1 inhibitor assay format; shares compounds with Apaf-1 inh; fluorescence interference counterscreen, Apaf-1 assay format; IC50, µM; 460 tested, under 10 active; call rule not given here
# Hits are given with their value; . = inactive; / = no result given. Only some compounds are listed: those with a hit (about 2.9% of all), similar ones and a draw of the others.
SMILES,ZTA counter,EBNA-1 inh,UBC13 inh,M18AAP inhibitor,Apaf-1 inh,PfGluPho inh,Apaf-1 inh conf2,Rh110 quench,others
COc1ccc(-n2nc(C(=O)NCC(=O)NC3CCCC(C)C3C)c3ccccc3c2=O)cc1 (stereo unspecified),.,.,.,.,51,.,.,.,
CC(NC(=O)C1CCN(C(=O)c2cccs2)CC1)c1ccc(S(N)(=O)=O)cc1 (stereo unspecified),.,/,.,/,62,.,.,.,
O=C(c1ccc(-c2ccccc2Cl)o1)N1CCCC(C(F)(F)F)C1 (stereo unspecified),.,/,.,/,41,.,.,.,
CC(C)(CO)[C@@H](O)C(=O)NCCC(=O)O,.,.,.,/,.,.,/,/,
COc1ccccc1-n1cc(C(=O)N2CCCC(CO)(Cc3ccccc3C)C2)cn1 (stereo unspecified),.,.,.,.,.,.,/,/,
COc1ccccc1-c1c(C#N)c(N)nc2c1CCc1ccccc1-2,.,.,.,.,96,.,.,.,
Cc1ccc(S(=O)(=O)N(C)C)cc1NC(=S)Nc1cccc2ccccc12,.,.,.,.,93,61,.,.,
Nc1ccc2nc(SCC(=O)Nc3ccc(N4CCOCC4)c(Cl)c3)sc2c1,.,.,.,.,.,.,/,/,
Cc1ccccc1Cn1c(=O)n(-c2ccccc2)c(=O)c2ccc(C(=O)NCc3ccco3)cc21,.,.,.,.,.,/,/,/,
Cc1[nH]c(C)c2c(=O)[nH]ncc12,.,.,.,.,.,.,/,/,
O=C1C=C(N2CCCCC2)c2ccccc2C1=O,.,.,.,/,98,.,100,.,Fluor interf inh=.
COc1cc(OC)c2c(-c3cccc(-c4ccc(CO)cc4)c3)cc(=O)oc2c1,/,/,/,/,42,.,.,.,
Cn1c(Cn2c3ccccc3c3ccccc32)n[nH]c1=S,.,.,.,.,.,.,/,/,
CC(=O)N(C1=C(N2CCOCC2)C(=O)c2ccccc2C1=O)c1ccc(C(=O)O)cc1,.,.,.,.,59,.,55,.,Fluor interf inh=.
C(=N\C(/N=C/c1ccco1)c1ccco1)/c1ccco1,.,.,.,.,.,.,/,/,
CCn1c2ccccc2c2nnc(SCC(=O)c3c(N)n(C)c(=O)n(C)c3=O)nc21,.,.,.,.,54,.,.,.,
O/C=c1\ccc2cccc3nc(C(F)(F)F)nc1c23,.,.,.,.,79,.,86,.,Fluor interf inh=20
O=C(COC(=O)c1cc[n+]([O-])cc1)Nc1ccc([N+](=O)[O-])cc1Cl,.,.,.,.,.,.,/,/,
O=C1CC(=Nc2ccccc2)NN1c1ccccc1,.,.,.,.,66,.,.,.,
O=C(O)c1ccc(NC2=C(N3CCOCC3)C(=O)c3ccccc3C2=O)cc1,.,.,.,.,68,.,51,.,Fluor interf inh=.
Cc1nc(C(=O)NNC(=O)Nc2ccccc2)cs1,.,.,.,.,57,.,.,.,
O=C(O)c1ccccc1-c1ccc(/C=C/c2cc(C(F)(F)F)[nH]c(=O)n2)o1,/,/,.,.,.,.,/,/,
Cc1cc(C)nc(SCC(=O)OCC(=O)Nc2ccccc2)n1,.,.,.,.,.,.,/,/,
CC(C)N(Cc1cc2ccccc2[nH]c1=O)C(=O)C1CCCCC1,.,.,.,.,57,.,65,.,Fluor interf inh=.
O=C1c2ccccc2C(=O)c2[nH]c(=O)[nH]c21,.,.,.,.,80,.,75,.,Fluor interf inh=.
SMILES,ZTA counter,EBNA-1 inh,UBC13 inh,M18AAP inhibitor,Apaf-1 inh,PfGluPho inh,Apaf-1 inh conf2,Rh110 quench,others
Cc1cc(Nc2ccccc2)nc2cc(O)ccc12,.,.,.,.,.,.,/,/,
CCN1CCc2c(sc(NC(=O)c3ccc(C(=O)c4ccccc4)cc3)c2C(N)=O)C1,.,.,.,.,44,.,.,.,
CC(NCc1ccc(OCc2ccc(Cl)cc2)cc1)C(O)c1ccccc1 (stereo unspecified),.,.,.,.,41,.,.,.,
CN(C)c1cc(N/N=C/c2ccccc2C(F)(F)F)nc(N(C)C)n1,.,.,.,.,56,.,51,.,Fluor interf inh=.
CCCN(CC(=O)Nc1ccccc1C)C(=O)Cc1c(C)nc2ccccc2c1C,.,/,.,/,.,.,/,/,
O=C1C(O)=C(O)C(=O)c2ccccc21,.,.,.,/,92,.,67,.,Fluor interf inh=.
Cc1[nH][nH]c(=O)c1C(c1ccc(-c2cccc(C(=O)O)c2)o1)c1c(C)[nH][nH]c1=O,.,.,.,.,78,.,.,.,
C(=Nc1cccc2c(N=Cc3ccco3)cccc12)c1ccco1,.,.,.,.,92,.,.,.,
CCOC(=O)C1=C(C)OC2(O)c3ccccc3C(=O)C12O (stereo unspecified),.,.,.,.,88,.,98,.,Fluor interf inh=.
COC(=O)c1ccc(-c2ccc(C(c3c(C)[nH][nH]c3=O)c3c(C)[nH][nH]c3=O)o2)cc1,.,.,.,.,44,.,42,.,Fluor interf inh=.
Cc1ccc(S(=O)(=O)N2CCN(C(=O)CCOc3cc(C)ccc3C)CC2)cc1,.,/,.,/,40,.,.,.,
CCC(=O)Nc1ccc(NC(=S)NC(=O)/C=C/c2ccco2)cc1,.,.,.,.,.,.,/,/,
Cc1nc(Cl)cc(N/N=C/c2ccc(O)cc2)n1,.,.,.,.,.,.,/,/,
Cc1ccc(S(=O)(=O)O/N=C2\CCCc3ccccc32)cc1,.,.,.,.,.,.,/,/,
CC(=O)N(C)C1=C(O)c2ccccc2C(=O)C1=O,.,.,.,.,40,.,.,.,
Cc1ccc(C)c(OC(C)C(=O)Nc2ccc(S(=O)(=O)Nc3nccs3)cc2)c1 (stereo unspecified),.,.,.,.,.,.,/,/,
NCCN1CCN(S(=O)(=O)c2ccc([N+](=O)[O-])cc2)C=C1c1ccc(Cl)cc1,.,/,.,/,43,.,.,.,
O=C(NC(=S)Nc1ccc(CN2CCCCC2)cc1)c1cccc(OCc2ccccc2)c1,.,.,.,.,43,.,.,.,
CN1CCN(c2ccc(NC(=O)c3ccc(-c4ccc(Cl)cc4)o3)cc2)CC1,.,.,.,.,65,.,.,.,
CCCC[C@@H]1CNC(=O)C(=O)N1CCc1cc(C(F)(F)F)cc(C(F)(F)F)c1,.,.,.,/,.,.,/,/,
O=C1Nc2cc(C(=O)NCCCN3CCOCC3)ccc2S/C1=C/c1ccccc1F,.,.,.,.,.,.,/,/,
O=C(NCc1ccco1)C1CC(O)CN1C(=O)Nc1ccccc1 (stereo unspecified),.,.,.,.,.,.,/,/,
O=C(Cc1ccccc1)N/N=C/C=C/c1ccccc1[N+](=O)[O-],.,.,.,.,.,.,/,/,
CNC(=S)N(Cc1ccc2c(c1)OCO2)C1CC(=O)N(c2ccc(F)cc2)C1=O (stereo unspecified),.,.,.,.,.,.,/,/,

# Screening data deposited in PubChem BioAssay by several laboratories.
